The target of series [1] is T1, Nuclear receptor subfamily 1 group I member 3 (Homo sapiens, UniProt Q14994).
T1 sequence (Q14994 whole entry): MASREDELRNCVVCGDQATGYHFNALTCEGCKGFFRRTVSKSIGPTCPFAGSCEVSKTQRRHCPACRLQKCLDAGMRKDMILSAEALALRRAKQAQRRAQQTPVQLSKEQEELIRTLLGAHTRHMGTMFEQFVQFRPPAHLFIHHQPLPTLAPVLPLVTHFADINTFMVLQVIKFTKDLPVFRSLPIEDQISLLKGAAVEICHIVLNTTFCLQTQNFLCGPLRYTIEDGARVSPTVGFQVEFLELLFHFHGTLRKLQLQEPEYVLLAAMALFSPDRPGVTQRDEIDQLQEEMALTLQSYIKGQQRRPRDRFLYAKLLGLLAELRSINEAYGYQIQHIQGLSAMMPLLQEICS
Description: Agonist activity at human CAR expressed in human HepG2 cells assessed as induction of CYP2B6 mRNA expression at 1 to 5 uM after 24 hrs by qRT-PCR method. The series is classed as cell-based. The note with it: hepg2, 24 h.

For series [2], the target named is T1, Nuclear receptor subfamily 1 group I member 3. Description: Agonist activity at CAR expressed in human HepG2 cells at 1 to 20 uM after 48 hrs by p(ER6)3-luciferase reporter gene assay. In kind it is cell-based. The settings on record: hepg2, 48 h. An outline of the steps:
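HepG2 cells transiently co-transfected with p(ER6)3-luc reporter, wild-type CAR expression vector and pRL-TK normalization plasmid; after 24 h stabilization, treated with compounds or vehicle (DMSO 0.1%, v/v) for 48 h. Firefly and Renilla luciferase read; fold change versus vehicle (set to 1), means ± SD of triplicates from a representative experiment.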
(In a reporter assay the amount or activity of a reporter protein is the signal.)

Series [3] addresses CAR3 (NR1I3) (Homo sapiens, UniProt Q14994, WILDTYPEORMUTANTINASSAY1587668). Put plainly: (§1) Agonist activity at human CAR3 expressed in African green monkey COS-1 cells cotransfected with RXRalpha after 24 hrs by CYP2B6-luciferase reporter gene assay. The settings on record: human, COS-1 cells expressing human CAR3 and RXRalpha; read-out: Imax. In kind it is cell-based. An outline of the steps: (§2)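 COS-1 cells co-transfected with CYP2B6-luc, low-constitutive-activity CAR3 variant, RXRα (100 ng/well) and pRL-TK; after 24 h stabilization, compound or DMSO (0.1%, v/v) for 24 h. Firefly luciferase normalized to Renilla; fold change relative to vehicle (set to 1), means of three independent experiments.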

Series [4] concerns the target Nuclear receptor subfamily 1 group I member 3 (Homo sapiens, UniProt Q14994). The series is described as §1. The series is classed as cell-based. The note with it: for pEC50: cos-1; for Activity: human, cos-1, 24 h. In a few lines:
as §2

Series [5] has as its target T1, Nuclear receptor subfamily 1 group I member 3. Put plainly: Agonist activity at CAR LBD (108 to 348 residues) expressed in human HepG2 cells assessed as receptor binding to PGC1alpha by lanthascreenTR-FRET coactivator assay.
In series [6] the target is T2, Vitamin D3 receptor (Homo sapiens, UniProt P11473).
T2 sequence (P11473 whole entry): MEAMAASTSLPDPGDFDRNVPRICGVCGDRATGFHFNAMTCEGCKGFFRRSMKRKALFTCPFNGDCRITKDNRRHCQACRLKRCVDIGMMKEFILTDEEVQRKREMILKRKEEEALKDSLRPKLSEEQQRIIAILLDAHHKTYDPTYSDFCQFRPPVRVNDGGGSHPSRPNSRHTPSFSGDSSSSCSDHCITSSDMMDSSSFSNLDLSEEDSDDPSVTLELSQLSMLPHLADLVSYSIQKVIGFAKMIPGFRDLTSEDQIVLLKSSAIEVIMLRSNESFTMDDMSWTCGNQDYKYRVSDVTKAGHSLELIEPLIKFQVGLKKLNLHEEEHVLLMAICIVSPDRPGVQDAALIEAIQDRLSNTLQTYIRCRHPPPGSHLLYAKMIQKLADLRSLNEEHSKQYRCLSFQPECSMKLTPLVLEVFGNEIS
Put plainly: Agonist activity at VDR expressed in human HuH7 cells after 24 hrs by pDR3-luciferase reporter gene assay. The series is classed as cell-based, Huh-7.

Series [7] has as its target T1, Nuclear receptor subfamily 1 group I member 3. Description: Agonist activity at CAR in human primary hepatocytes assessed as upregulation of MDR/ABCB1 mRNA expression at 10 uM after 24 hrs by qRT-PCR method. In kind it is cell-based, Hepatocyte.
The target in series [8] is T3, Aryl hydrocarbon receptor (Homo sapiens, UniProt P35869).
T3 sequence (P35869 whole entry): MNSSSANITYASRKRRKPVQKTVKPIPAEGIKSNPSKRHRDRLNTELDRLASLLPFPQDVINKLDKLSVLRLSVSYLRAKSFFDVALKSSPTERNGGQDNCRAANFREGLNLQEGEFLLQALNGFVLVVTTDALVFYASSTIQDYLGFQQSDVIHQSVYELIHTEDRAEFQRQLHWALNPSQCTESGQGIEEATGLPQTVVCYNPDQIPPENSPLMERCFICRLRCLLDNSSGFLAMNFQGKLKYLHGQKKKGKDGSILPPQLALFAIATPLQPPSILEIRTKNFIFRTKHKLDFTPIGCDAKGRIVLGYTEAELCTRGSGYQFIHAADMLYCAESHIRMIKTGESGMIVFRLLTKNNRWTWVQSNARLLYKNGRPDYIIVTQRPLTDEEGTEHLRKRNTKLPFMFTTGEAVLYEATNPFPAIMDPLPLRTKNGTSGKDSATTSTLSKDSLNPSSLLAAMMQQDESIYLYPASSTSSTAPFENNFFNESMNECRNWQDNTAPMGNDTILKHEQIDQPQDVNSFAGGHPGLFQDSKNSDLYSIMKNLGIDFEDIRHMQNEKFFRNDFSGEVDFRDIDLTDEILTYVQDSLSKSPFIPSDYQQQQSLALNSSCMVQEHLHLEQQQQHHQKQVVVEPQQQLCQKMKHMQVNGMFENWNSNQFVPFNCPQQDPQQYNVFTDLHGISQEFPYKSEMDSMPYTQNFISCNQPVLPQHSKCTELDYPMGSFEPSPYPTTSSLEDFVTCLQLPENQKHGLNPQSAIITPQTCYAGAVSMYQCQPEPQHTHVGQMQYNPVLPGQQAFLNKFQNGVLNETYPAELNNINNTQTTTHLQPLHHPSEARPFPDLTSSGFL
Description: Agonist activity at AHR in human HepaRG cells assessed as upregulation of CYP1B1 mRNA expression at 10 uM after 24 hrs by qRT-PCR method. The series is classed as cell-based. (In qPCR the cycle at which signal appears reflects the starting amount.)

Series [9] concerns the target T4, Cytochrome P450 2B6 (Homo sapiens, UniProt P20813).
T4 sequence (P20813 whole entry): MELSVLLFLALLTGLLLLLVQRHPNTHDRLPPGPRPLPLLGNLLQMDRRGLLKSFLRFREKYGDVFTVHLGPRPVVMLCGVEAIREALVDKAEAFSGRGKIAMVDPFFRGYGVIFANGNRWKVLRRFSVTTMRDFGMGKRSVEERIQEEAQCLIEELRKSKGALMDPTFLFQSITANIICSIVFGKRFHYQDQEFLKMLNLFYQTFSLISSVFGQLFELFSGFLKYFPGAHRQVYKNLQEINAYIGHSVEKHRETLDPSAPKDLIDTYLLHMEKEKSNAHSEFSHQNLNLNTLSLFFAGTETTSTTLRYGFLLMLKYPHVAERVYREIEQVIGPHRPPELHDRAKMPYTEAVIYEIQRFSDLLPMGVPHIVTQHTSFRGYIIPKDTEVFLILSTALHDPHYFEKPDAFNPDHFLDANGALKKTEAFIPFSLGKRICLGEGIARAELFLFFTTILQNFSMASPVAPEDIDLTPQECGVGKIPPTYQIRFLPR
Put plainly: Inhibition of recombinant human CYP2B6 by P450-Glo luminescence assay. The series is classed as ADME.

pEC50, pIC50: −log10 of the molar value.

By pEC50 is commonly meant the negative decadic logarithm of the EC50, by convention in mol/L. The pIC50 is −log10 of the IC50, conventionally taken in molar units. Consider `COc1cccc(-c2nc3ccccc3c(=S)[nH]2)c1`, for which the Activity entry in series [1] is recorded as “Active”; in [2], “Active”; in [4], “Dose-dependent effect”; in series [7] it was “Active”; in series [8], “Active”. Besides, the Emax at 24 h in [3] was found to be 333%. Besides, the pEC50 in series [4] is 5.21; in series [5], 6.16; in series [6] it was 6.29. In addition, the pIC50 in [9] was 4.45.
Consider `COc1cccc(-c2nc(SC)c3ccccc3n2)c1`, for which the Activity entry was “Active” in [2], “Dose-dependent effect” in series [4], “Active” in [7] and “Active” in [8]. In series [3], the Emax at 24 h worked out at 158%. In addition, the negative-log EC50 (pEC50) in series [4] was 5.39; in series [5] it was 5.29; in series [6] it was below 5.52. Further, in series [9], the pIC50 is 4.50.
Consider `COc1cccc(-c2nc(OC)c3ccccc3n2)c1`, for which the Activity entry in series [2] was “Active”; in series [4], “Dose-dependent effect”; in series [7] it was “Active”; in series [8], “Active”. For the same compound, the Emax at 24 h in series [3] amounted to 462%. The pEC50 is 5.31 in [4], 5.68 in [5] and 5.71 in series [6]. Also, the pIC50 in series [9] was 4.44.

The values are drawn from ChEMBL document CHEMBL3822384, “2-(3-Methoxyphenyl)quinazoline Derivatives: A New Class of Direct Constitutive Androstane Receptor (CAR) Agonists” (J Med Chem, 2016).
